Experimental data from ChEMBL document CHEMBL1123124, “New antihistaminic N-heterocyclic 4-piperidinamines. 2. Synthesis and antihistaminic activity of 1-[(4-fluorophenyl)methyl]-N-(4-piperidinyl)-1H-benzimidazol-2-a mines” (1985).

Key:
[1] = system: Cavia porcellus; assay: In vivo histamine induced lethality after 24 hours of iv administration in guinea pig; type: functional
[2] = system: Cavia porcellus; assay: In vivo histamine induced lethality after 3 hours of iv administration in guinea pig; type: functional
[3] = system: Cavia porcellus; assay: In vivo histamine induced lethality after 8 hours of iv administration in guinea pig; type: functional
[4] = system: Rattus norvegicus; assay: In vivo antihistaminic activity using compound 48/80 induced lethality test in rat after 2 hr( oral administration); type: functional
Summary of the method: (§1)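 Protection was survival for 4 h after challenge. ED50 with confidence limits was calculated by Finney from five rats per dose and at least three doses of a geometric series (0.0025–40 mg/kg). Estimated ED50 used at least two rats per dose.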

[5] = system: Rattus norvegicus; assay: Inhibition of histamine skin reaction in rat after 2 hr of oral administration.; type: functional
Summary of the method: (§2)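 Test compound or solvent given orally to rats 2 h before four intradermal injections into clipped back: two of 50 μL histamine dihydrochloride (1 mg/mL in saline), two of 50 μL serotonin (2 μg/mL in saline). Then iv 0.5 mL of 0.5% trypan blue. Bluing of skin reactions scored 30 min later.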

[6] = system: Rattus norvegicus; assay: Inhibition of mydriatic activity in rat after 2 hr of oral administration.; type: functional
[7] = system: Rattus norvegicus; assay: Inhibition of serotonin skin reaction in rat after 2 hr of oral administration.; type: functional; summary of the method: as §2
[8] = system: Rattus norvegicus; assay: In vivo antihistaminic activity using compound 48/80 induced lethality test after 1 hr of subcutaneous administration in rat; type: functional; details: sc; summary of the method: as §1
[9] = system: Rattus norvegicus; assay: In vivo antihistaminic activity using compound 48/80 induced lethality test in rat after 2 hr of oral administration.; type: functional; summary of the method: as §1
[10] = system: Cavia porcellus; assay: In vivo histamine induced lethality after 48 hours of iv administration in guinea pig; type: functional
Summary of the method: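 Male albino guinea pigs (280–360 g) were dosed orally 3, 24, 48 or 96 h before an iv challenge with histamine dihydrochloride (1.25 mg/kg). Protection was survival at 1 h. Doses rose in 2-fold steps from 0.0025 mg/kg, with at least three doses and 4–6 animals per dose and time point. PD50 with confidence limits was computed by Finney.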

[11] = system: Cavia porcellus; assay: In vivo histamine induced lethality after 96 hours of iv administration in guinea pig; type: functional
[12] = system: Rattus norvegicus; assay: In vivo antihistaminic activity using compound 48/80 induced lethality test in rat after 2 hr of oral administration; type: functional; summary of the method: as §1
[13] = system: Rattus norvegicus; assay: Inhibition of histamine skin reaction in rat after 2 hr of oral administration; type: functional; summary of the method: as §2
[14] = system: Rattus norvegicus; assay: Inhibition of histamine skin reaction in rat after 2 hr of subcutaneous administration.; type: functional; details: sc
[15] = system: Rattus norvegicus; assay: Inhibition of mydriatic activity in rat after 2 hr of intraperitoneal administration; type: functional; details: ip
[16] = system: Rattus norvegicus; assay: Inhibition of serotonin skin reaction in rat after 2 hr of oral administration; type: functional; summary of the method: as §2
[17] = system: Rattus norvegicus; assay: Inhibition of serotonin skin reaction in rat after 2 hr of subcutaneous administration.; type: functional; details: sc
[18] = system: Rattus norvegicus; assay: Inhibition of mydriatic activity in rat after 2 hr of intraperitoneal administration.; type: functional; details: ip
[19] = system: Rattus norvegicus; assay: In vivo antihistaminic activity using compound 48/80 induced lethality test in rat after 2 hr of subcutaneous administration; type: functional; details: sc; summary of the method: as §1
[20] = system: Rattus norvegicus; assay: Inhibition of mydriatic activity in rat after 2 hr of oral administration; type: functional
[21] = system: Rattus norvegicus; assay: In vivo antihistaminic activity using compound 48/80 induced lethality test in rat 2 hr after oral administration; type: functional; summary of the method: as §1
[22] = system: Rattus norvegicus; assay: In vivo antihistaminic activity using compound 48/80 induced lethality test in rat after 2 hr of oral administration; C represents estimated ED50 values used whenever possible for comparison of relative potencies; type: functional, organism-based
Summary of the method: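 Protection = survival 4 h after challenge. ED50 (dose giving 50% survival) calculated with confidence limits by Finney, five animals per dose, at least three doses from geometric series 0.0025–40.0 mg/kg. Estimated ED50 values based on at least two animals per dose.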

Q: Which ED50 [1] does the source give for CN1CCC(=C2c3ccccc3C=Cc3ccccc32)CC1 [CYPROHEPTADINE] here?
A: The ED50 was greater than 2.5 mg/kg.

Q: And the ED50 [2]?
A: The ED50 was 0.08 mg/kg.

Q: What about the ED50 [3] of the same compound?
A: The ED50 was 0.88 mg/kg.

Q: What about the ED50 [4] of the same compound?
A: The ED50 was 1.13 mg/kg.

Q: What about the ED50 [5] of the same compound?
A: Its ED50 is 0.89 mg/kg.

Q: What about the ED50 [6] of the same compound?
A: Its ED50 is 9.36 mg/kg.

Q: What about the ED50 [7] of the same compound?
A: Its ED50 is 2.35 mg/kg.

Q: Fc1ccc(Cn2c(NC3CCN(CCc4ccccc4)CC3)nc3ccc(F)cc32)cc1 was tested. Which ED50 [8] did it give?
A: Its ED50 is 1.25 mg/kg.

Q: What about the ED50 [9] of the same compound?
A: Its ED50 is 0.63 mg/kg.

Q: With COc1ccc(CCN2CCC(Nc3nc4ccccc4n3Cc3ccc(F)cc3)CC2)cc1 [ASTEMIZOLE] as the compound, how does the ED50 [1] read?
A: Its ED50 is 0.07 mg/kg.

Q: What about the ED50 [2] of the same compound?
A: The ED50 was 0.33 mg/kg.

Q: What about the ED50 [10] of the same compound?
A: Its ED50 is 0.04 mg/kg.

Q: And the ED50 [3]?
A: The ED50 was 0.17 mg/kg.

Q: What about the ED50 [11] of the same compound?
A: Its ED50 is 0.19 mg/kg.

Q: What about the ED50 [8] of the same compound?
A: The ED50 was 0.11 mg/kg.

Q: And the ED50 [12]?
A: Its ED50 is 0.11 mg/kg.

Q: What about the ED50 [13] of the same compound?
A: Its ED50 is 0.13 mg/kg.

Q: And the ED50 [14]?
A: Its ED50 is 0.15 mg/kg.

Q: What about the ED50 [15] of the same compound?
A: Its ED50 is greater than 40 mg/kg.

Q: And the ED50 [6]?
A: Its ED50 is greater than 160 mg/kg.

Q: And the ED50 [16]?
A: Its ED50 is 14.2 mg/kg.

Q: What about the ED50 [17] of the same compound?
A: The ED50 was greater than 2.5 mg/kg.

Q: What does the source list for Oc1ccc(CCN2CCC(Nc3nc4ccccc4n3Cc3ccc(F)cc3)CC2)cc1 [DESMETHEYLASTEMIZOLE]?
A: ED50 [1]: 0.06 mg/kg; ED50 [2]: 0.19 mg/kg; ED50 [10]: 0.12 mg/kg; ED50 [3]: 0.08 mg/kg; ED50 [11]: 0.27 mg/kg; ED50 [8]: 0.16 mg/kg; ED50 [12]: 0.1 mg/kg; ED50 [14]: 0.08 mg/kg; ED50 [18]: > 40 mg/kg; ED50 [17]: ≥ 0.63 mg/kg

Q: Fc1ccc(Cn2c(NC3CCN(CCc4ccccc4)CC3)nc3cc(F)ccc32)cc1 was tested. Which ED50 [8] did it give?
A: The ED50 was 1.25 mg/kg.

Q: And the ED50 [9]?
A: Its ED50 is greater than 2.5 mg/kg.

Q: Which ED50 [2] does the source give for CN1CCC(=C2c3ccccc3CCc3cccnc32)CC1 [AZATADINE] here?
A: The ED50 was 0.014 mg/kg.

Q: And the ED50 [10]?
A: Its ED50 is greater than 2.5 mg/kg.

Q: And the ED50 [3]?
A: The ED50 was 0.06 mg/kg.

Q: And the ED50 [19]?
A: Its ED50 is 0.049 mg/kg.

Q: What about the ED50 [12] of the same compound?
A: The ED50 was 0.48 mg/kg.

Q: What about the ED50 [13] of the same compound?
A: Its ED50 is 0.77 mg/kg.

Q: And the ED50 [6]?
A: Its ED50 is 5.39 mg/kg.

Q: What about the ED50 [16] of the same compound?
A: The ED50 was 18.8 mg/kg.

Q: For COc1ccc(CN(CCN(C)C)c2ccccn2)cc1 [PYRILAMINE], which ED50 [5] is on record?
A: Its ED50 is greater than 40 mg/kg.

Q: What about the ED50 [20] of the same compound?
A: The ED50 was 56.5 mg/kg.

Q: And the ED50 [7]?
A: Its ED50 is greater than 40 mg/kg.

Q: And the ED50 [21]?
A: The ED50 was 56.6 mg/kg.

Q: Which results are given for O=[N+]([O-])c1ccc(CCN2CCC(Nc3nc4ccccc4n3Cc3ccc(F)cc3)CC2)cc1?
A: ED50 [8]: > 2.5 mg/kg; ED50 [22]: Estimated ED50 values used whenever possible

Q: Which ED50 [1] does the source give for Br.OCCN1CCC(Nc2nc3ccccc3n2Cc2ccc(F)cc2)CC1 here?
A: Its ED50 is 0.09 mg/kg.

Q: And the ED50 [2]?
A: Its ED50 is 0.04 mg/kg.

Q: And the ED50 [10]?
A: Its ED50 is 0.3 mg/kg.

Q: What about the ED50 [3] of the same compound?
A: The ED50 was 0.07 mg/kg.

Q: And the ED50 [11]?
A: Its ED50 is 2.15 mg/kg.

Q: What about the ED50 [8] of the same compound?
A: The ED50 was 0.04 mg/kg.

Q: And the ED50 [12]?
A: Its ED50 is 0.63 mg/kg.

Q: What about the ED50 [14] of the same compound?
A: The ED50 was 0.08 mg/kg.

Q: What about the ED50 [18] of the same compound?
A: The ED50 was greater than 40 mg/kg.

Q: What about the ED50 [17] of the same compound?
A: Its ED50 is greater than 0.63 mg/kg.
